The source made the active and inactive calls. The calls are words filed in the database; no cut-off is given here.
What was measured:
26S proteasome = experiment: Inhibition of chymotrypsin-like enzyme activity of purified human 20S proteasome using Suc-Leu-Leu-Val-Tyr-AMC as substrate by fluorescence method; assay type: protein-complex assay
Outline: (§1)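 Purified human 20S proteasome preincubated with compound for 15 min. Fluorogenic substrate Suc-Leu-Leu-Val-Tyr-AMC (50 µM) then added to read chymotrypsin-like activity.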

[1] = Cytotoxic activity against human NCI-H929 cells after 72 hrs by MTS assay; assay type: functional, cell-based; settings: NCI-H929, 72 h
Outline: (§2)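 100 µL cell suspension (10⁴ cells/well) seeded in 96-well plates; compound exposure 72 h, then MTS at 0.5 mg/mL final for 2–4 h. Absorbance read at 490 nm with 690 nm background subtraction. Growth inhibitory ratio = (A_control − A_sample)/A_control.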

RPMI-8226 [2] = experiment: Cytotoxic activity against human RPMI8226 cells after 72 hrs by MTS assay; assay type: functional, cell-based; settings: RPMI-8226, 72 h; outline: as §2
[3] = biological target: 26S proteasome (Homo sapiens) (UniProt Q99460+P49721+P20618+P28074+P28062+P28065+P28072+O00487+P25786+P25787+P25788+P25789+P28066+P60900+O14818+Q8TAA3+P40306+A5LHX3+P49720+P28070+Q99436+Q16186+P35998+P62191+P43686+P62333+P17980+P62195+Q13200+O43242+O00232+O00231+Q15008+P51665+Q9UNM6+P55036+P48556+P60896); experiment: Inhibition of chymotrypsin-like enzyme activity of purified human 20S proteasome using Suc-Leu-Leu-Val-Tyr-AMC as substrate at 1 ug/ml by fluorescence method; assay type: protein-complex assay; outline: as §1
RPMI-8226 [4] = experiment: Induction of apoptosis human RPMI8226 cells assessed as accumulation of poly-ubiquitin at 100 nM after 12 hrs by Western blot analysis; assay type: functional, cell-based
Outline: (§3)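 RPMI 8226 cells in 6-well plates exposed to compounds for 12 h; DMSO as vehicle control. Cells rinsed twice in ice-cold PBS and lysed in 1× SDS loading buffer. Lysates run on 10% SDS–PAGE and transferred to PVDF. Blocked 1 h in 5% milk, primary antibodies 2 h, secondary 1 h, ECL detection. Probed for poly-ubiquitin, PARP, cleaved PARP, β-actin.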

RPMI-8226 [5] = experiment: Induction of apoptosis human RPMI8226 cells assessed as PARP cleavage at 100 nM after 12 hrs by Western blot analysis; assay type: functional, cell-based; outline: as §3

Row | IC50 (26S proteasome) [nM] | inhibition [3] [%] | Compound | IC50 [1] [nM] | IC50 (RPMI-8226 [2]) [nM] | further results
1 | 380 | 87.7 | CC(C)C[C@H](NC(=O)[C@H](Cc1ccccc1)NC(=O)CC(NC(=O)c1ccc(F)cc1)c1ccccc1)C(=O)[C@@]1(C)CO1 (some centres undefined) | 2370 | 1550 | –
2 | – | 0.3 | COc1ccc(C(=O)N[C@@H](Cc2ccccc2)C(=O)NC(CC(=O)N[C@@H](CC(C)C)C(=O)[C@@]2(C)CO2)c2ccccc2)cc1 (some centres undefined) | – | – | Activity (RPMI-8226 [4]): inactive; Activity (RPMI-8226 [5]): inactive
3 | 170 | 84.4 | CC(C)C[C@H](NC(=O)[C@H](Cc1ccccc1)NC(=O)C[C@@H](NC(=O)c1ccc(C(F)(F)F)cc1)c1ccccc1)C(=O)[C@@]1(C)CO1 | 230 | 340 | –
4 | – | 0.37 | CC(C)C[C@H](NC(=O)CC(NC(=O)[C@H](Cc1ccccc1)NC(=O)c1ccc(F)cc1)c1ccccc1)C(=O)[C@@]1(C)CO1 (some centres undefined) | – | – | –
5 | 110 | 86.1 | CC(C)C[C@H](NC(=O)[C@H](Cc1ccccc1)NC(=O)C[C@@H](NC(=O)c1ccc2ccccc2c1)c1ccccc1)C(=O)[C@@]1(C)CO1 | 170 | 230 | Activity (RPMI-8226 [4]): Active; Activity (RPMI-8226 [5]): Active
6 | 220 | 76 | CC(C)C[C@H](NC(=O)[C@H](Cc1ccccc1)NC(=O)CC(NC(=O)c1ccc(C(F)(F)F)cc1)c1ccccc1)C(=O)[C@@]1(C)CO1 (some centres undefined) | 960 | 320 | –
7 | – | 0.3 | CC(C)C[C@H](NC(=O)CC(NC(=O)[C@H](Cc1ccccc1)NC(=O)c1ccccc1)c1ccccc1)C(=O)[C@@]1(C)CO1 (some centres undefined) | – | – | –
8 | – | 0.39 | COc1ccc(C(=O)N[C@@H](CC(C)C)C(=O)NC(CC(=O)N[C@@H](Cc2ccccc2)C(=O)[C@@]2(C)CO2)c2ccccc2)cc1 (some centres undefined) | – | – | –
9 | 440 | 88.5 | CC(C)C[C@H](NC(=O)[C@H](Cc1ccccc1)NC(=O)CC(NC(=O)c1ccccc1)c1ccccc1)C(=O)[C@@]1(C)CO1 (some centres undefined) | 2690 | 1680 | –
10 | – | 11.8 | CC(C)C[C@H](NC(=O)[C@H](Cc1ccccc1)NC(=O)C[C@H](NC(=O)c1ccc2ccccc2c1)c1ccccc1)C(=O)[C@@]1(C)CO1 | – | – | –
11 | – | 25.6 | CC(C)C[C@H](NC(=O)[C@H](Cc1ccccc1)NC(=O)C[C@H](NC(=O)c1ccc(C(F)(F)F)cc1)c1ccccc1)C(=O)[C@@]1(C)CO1 | – | – | –
12 | – | 1.43 | CC(C)C[C@H](NC(=O)c1ccc(F)cc1)C(=O)NC(CC(=O)N[C@@H](Cc1ccccc1)C(=O)[C@@]1(C)CO1)c1ccccc1 (some centres undefined) | – | – | –
13 | 340 | 84.1 | COc1ccc(C(=O)NC(CC(=O)N[C@@H](Cc2ccccc2)C(=O)N[C@@H](CC(C)C)C(=O)[C@@]2(C)CO2)c2ccccc2)cc1 (some centres undefined) | 1350 | 1160 | –
14 | 190 | 74.8 | CC(C)C[C@H](NC(=O)[C@H](Cc1ccccc1)NC(=O)CC(NC(=O)c1ccc2ccccc2c1)c1ccccc1)C(=O)[C@@]1(C)CO1 (some centres undefined) | 700 | 420 | –
15 | 360 | 72 | CC(C)C[C@H](NC(=O)[C@H](Cc1ccccc1)NC(=O)CC(NC(=O)c1ccc(C#N)cc1)c1ccccc1)C(=O)[C@@]1(C)CO1 (some centres undefined) | 610 | 410 | –
16 | 340 | 85.8 | CC(C)C[C@H](NC(=O)[C@H](Cc1ccccc1)NC(=O)CC(NC(=O)c1cccnc1)c1ccccc1)C(=O)[C@@]1(C)CO1 (some centres undefined) | 8700 | 4730 | –
17 | – | 47.3 | CC(C)C[C@H](NC(=O)[C@H](Cc1ccccc1)NC(=O)CC(NC(=O)c1ccc(-c2ccccc2)cc1)c1ccccc1)C(=O)[C@@]1(C)CO1 (some centres undefined) | – | – | –

Continued, molecule first:

Row | Compound | IC50 (26S proteasome) [nM] | inhibition [3] [%] | IC50 [1] [nM] | IC50 (RPMI-8226 [2]) [nM] | further results
18 | CC(C)C[C@H](NC(=O)CC(NC(=O)[C@H](Cc1ccccc1)NC(=O)c1cnccn1)c1ccccc1)C(=O)[C@@]1(C)CO1 (some centres undefined) | – | 1.51 | – | – | –
19 | COc1ccc(C(=O)N[C@@H](CC(C)C)C(=O)NC(CC(=O)N[C@@H](CC(C)C)C(=O)[C@@]2(C)CO2)c2ccccc2)cc1 (some centres undefined) | – | 0.56 | – | – | –
20 | CC(C)C[C@H](NC(=O)[C@H](Cc1ccccc1)NC(=O)CC(NC(=O)c1cnccn1)c1ccccc1)C(=O)[C@@]1(C)CO1 (some centres undefined) | – | 48.6 | – | – | –
21 | CC(C)C[C@H](NC(=O)[C@H](Cc1ccccc1)NC(=O)CC(NC(=O)CN1CCOCC1)c1ccccc1)C(=O)[C@@]1(C)CO1 (some centres undefined) | – | 40 | – | – | –
22 | CC(C)C[C@H](NC(=O)c1cnccn1)C(=O)NC(CC(=O)N[C@@H](CC(C)C)C(=O)[C@@]1(C)CO1)c1ccccc1 (some centres undefined) | – | 9.01 | – | – | –
23 | CC(C)C[C@H](NC(=O)c1ccccc1)C(=O)NC(CC(=O)N[C@@H](CC(C)C)C(=O)[C@@]1(C)CO1)c1ccccc1 (some centres undefined) | – | 6.42 | – | – | –
24 | CC(C)C[C@H](NC(=O)[C@H](CCc1ccccc1)NC(=O)CN1CCOCC1)C(=O)N[C@@H](Cc1ccccc1)C(=O)N[C@@H](CC(C)C)C(=O)[C@@]1(C)CO1 [CARFILZOMIB] | – | – | 21.3 | 13.2 | –
25 | CC(C)C[C@H](NC(=O)c1cnccn1)C(=O)NC(CC(=O)N[C@@H](Cc1ccccc1)C(=O)[C@@]1(C)CO1)c1ccccc1 (some centres undefined) | – | 8.7 | – | – | –
26 | CC(C)C[C@H](NC(=O)CC(NC(=O)[C@H](Cc1ccccc1)NC(=O)c1cccnc1)c1ccccc1)C(=O)[C@@]1(C)CO1 (some centres undefined) | – | 0.48 | – | – | –
27 | CC(C)C[C@H](NC(=O)c1cccnc1)C(=O)NC(CC(=O)N[C@@H](Cc1ccccc1)C(=O)[C@@]1(C)CO1)c1ccccc1 (some centres undefined) | – | 3.16 | – | – | –
28 | CC(C)C[C@H](NC(=O)[C@H](Cc1ccccc1)NC(=O)CC(NC(=O)C1CCOCC1)c1ccccc1)C(=O)[C@@]1(C)CO1 (some centres undefined) | 630 | 69.5 | – | – | –
29 | CC(C)C[C@H](NC(=O)[C@H](Cc1ccccc1)NC(=O)CC(NC(=O)c1cccs1)c1ccccc1)C(=O)[C@@]1(C)CO1 (some centres undefined) | 950 | 62.5 | – | – | –
30 | CC(C)C[C@H](NC(=O)c1ccc(F)cc1)C(=O)NC(CC(=O)N[C@@H](CC(C)C)C(=O)[C@@]1(C)CO1)c1ccccc1 (some centres undefined) | – | 5.46 | – | – | –
31 | CC(C)C[C@H](NC(=O)c1cccnc1)C(=O)NC(CC(=O)N[C@@H](CC(C)C)C(=O)[C@@]1(C)CO1)c1ccccc1 (some centres undefined) | – | 0.84 | – | – | –
32 | CC(C)C[C@H](NC(=O)[C@H](Cc1ccccc1)NC(=O)c1cnccn1)B(O)O [BORTEZOMIB] | – | – | 10.8 | 7.96 | –
33 | CC(C)C[C@H](NC(=O)[C@H](Cc1ccccc1)NC(=O)CC(NC(=O)c1ccco1)c1ccccc1)C(=O)[C@@]1(C)CO1 (some centres undefined) | – | 42.3 | – | – | –
34 | CC(C)C[C@H](NC(=O)c1ccccc1)C(=O)NC(CC(=O)N[C@@H](Cc1ccccc1)C(=O)[C@@]1(C)CO1)c1ccccc1 (some centres undefined) | – | 1.56 | – | – | –
